# Assays:
# Type in all cases: binding
# [1] = test system: human katanin AAA domain variability hotspot mutant constructs (L214C, T253N, A419L, T422K etc.); experiment: DSF, katanin AAA domain variability hotspot mutants
# How it was run: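 Human katanin constructs (AAA domain aa 171–491, or aa 111–491; WT or mutants) were expressed in E. coli Rosetta (DE3) pLysS and purified by MBP-affinity, protease tag cleavage, anion exchange and gel filtration. Protein was 8 μM in 20 mM HEPES.Na, 120 mM NaCl, 5 mM MgCl2, 1 mM TCEP, 10 mM (NH4)2SO4, pH 7.5, with SYPRO Orange. Ligand was ADP 1 mM or compound 50–500 μM, in 5% DMSO final. Tm was taken as the minimum of the first derivative of fluorescence versus temperature.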
# [2] = biological target: T1, HS-VPS4B-WT (Homo sapiens, UniProt O75351); experiment: DSF, HS-VPS4B-WT; conditions: ADP 1 mM; WT and Asp-to-Cys mutant to a similar extent
# T1 sequence (O75351 1-444): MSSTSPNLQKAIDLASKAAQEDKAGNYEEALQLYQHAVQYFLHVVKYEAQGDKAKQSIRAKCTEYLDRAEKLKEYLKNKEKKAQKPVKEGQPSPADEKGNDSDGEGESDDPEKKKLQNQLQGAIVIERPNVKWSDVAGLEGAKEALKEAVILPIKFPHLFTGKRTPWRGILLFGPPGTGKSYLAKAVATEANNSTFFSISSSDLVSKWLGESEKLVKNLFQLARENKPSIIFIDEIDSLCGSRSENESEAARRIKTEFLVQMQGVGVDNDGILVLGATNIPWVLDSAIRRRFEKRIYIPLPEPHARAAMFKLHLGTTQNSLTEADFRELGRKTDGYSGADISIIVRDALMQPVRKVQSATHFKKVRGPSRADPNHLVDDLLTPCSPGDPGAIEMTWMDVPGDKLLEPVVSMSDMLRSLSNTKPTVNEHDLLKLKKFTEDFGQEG
# How it was run: (§1)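 FIGL1 and HS-VPS4B (WT and Asp-to-Cys mutant) were scanned at 8 μM protein, with or without ADP 1 mM, in 20 mM HEPES.Na, 120 mM NaCl, 5 mM MgCl2, 1 mM TCEP, 10 mM (NH4)2SO4, pH 7.5. Buffer contained SYPRO Orange and 5% DMSO final. Melting temperature was taken from the minimum of the first derivative of the fluorescence–temperature curve. ΔTm was relative to the no-ADP control.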
# [3] = biological target: T2, FIGL1-WT (Homo sapiens, UniProt Q6PIW4); experiment: DSF, FIGL1-WT; conditions: ADP 1 mM; WT and Asp-to-Cys mutant to a similar extent
# T2 sequence (Q6PIW4 288-674): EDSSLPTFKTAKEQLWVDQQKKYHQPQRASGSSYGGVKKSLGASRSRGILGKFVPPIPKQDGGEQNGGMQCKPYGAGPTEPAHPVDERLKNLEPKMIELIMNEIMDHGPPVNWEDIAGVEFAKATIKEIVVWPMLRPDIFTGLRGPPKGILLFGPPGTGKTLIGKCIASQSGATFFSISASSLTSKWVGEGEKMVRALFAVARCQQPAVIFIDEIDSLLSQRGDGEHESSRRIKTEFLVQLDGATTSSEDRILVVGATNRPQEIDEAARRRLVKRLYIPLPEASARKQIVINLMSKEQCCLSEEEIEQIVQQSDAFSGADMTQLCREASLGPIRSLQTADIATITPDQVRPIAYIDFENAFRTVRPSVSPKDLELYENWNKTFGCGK
# How it was run: as §1
increase in thermal stability on ADP binding [2],increase in thermal stability on ADP binding [3],"effect of mutation on compound binding (DSF) ([1]; three of the four variability hotspot mutations, compound 500 μM)",Compound,"shift in melting temperature (ΔTm) ([1]; ADP 1 mM, five alleles with mutations at the variability hotspots)"
approximately +5 °C,~+3 °C,,"Nc1ncnc2c1ncn2[C@@H]1O[C@H](COP(=O)(O)OP(=O)(O)O)[C@@H](O)[C@H]1O [ADP, adenosine 5’-diphosphate]",+4 to +6 °C
,,reduced compound binding,"Nc1nc2c(-c3ccccc3)cccn2n1 [compound 1, 8-phenyl-triazolopyridine-2-amine]",
